An excerpt weighted towards active compounds, which were near 4.4% of everything screened.
NR3A LBD binder: modulates the human NR3A ligand-binding domain; 340,000 tested, 2.5% active; AID 1259313; Tm shift relative to glycine control, % at 25 µM; NR3A LBD differential scanning fluorimetry, Tm shift; 0% = protein alone, 100% = glycine-bound protein;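 active means melting temperature shift of at least 10% of the positive control shift, at one fixed dose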
EBI2 antag: EBI2 (human) antagonism; EBI2 beta-arrestin recruitment, luminescence, 7a,25-OHC stimulated; AID 651636; 360,000 tested, 0.81% active; P32249; inhibition, % at 5 µM; in the data active means inhibition above about 38%;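 further: enzyme fragment complementation signal reports receptor beta-arrestin coupling in cells; 0% = agonist plus DMSO wells and 100% = wells without agonist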
Target sequence (P32249 whole entry, looked up, the tested form may be a part): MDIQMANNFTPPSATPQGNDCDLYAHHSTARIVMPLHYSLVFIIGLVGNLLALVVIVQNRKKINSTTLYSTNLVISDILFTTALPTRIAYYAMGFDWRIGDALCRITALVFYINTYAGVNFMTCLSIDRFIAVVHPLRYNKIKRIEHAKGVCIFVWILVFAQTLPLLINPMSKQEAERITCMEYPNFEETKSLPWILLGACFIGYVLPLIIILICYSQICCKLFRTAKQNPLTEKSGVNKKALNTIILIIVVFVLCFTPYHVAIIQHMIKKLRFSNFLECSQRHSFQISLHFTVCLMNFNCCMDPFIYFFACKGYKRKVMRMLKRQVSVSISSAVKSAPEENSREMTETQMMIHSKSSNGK
MPTP block: inhibitors of mitochondrial permeability transition pore; isolated mouse mitochondria, Ca2+ swelling absorbance, 30 min; inhibition, % at 10 µM; 360,000 tested, 1.4% active; AID 602449;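 active means inhibition of 50% or more, scaled per plate between neutral and stimulator controls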;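 further: 0% = DMSO wells given calcium and 100% = 1 mM EGTA wells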
SENP1 inh: SENP1 (human) catalytic domain inhibition. 360,000 tested, 0.21% active. inhibition, % at 10 µM. Q9P0U3. recombinant SENP1 catalytic domain, CyPet-SUMO1-YPet FRET cleavage;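 active means inhibition at least 30% at 10 µM, raw YFP signal under a set limit, fluorescence ratio 0.5 to 1.5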;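 further: 0% = enzyme with DMSO and 100% = no enzyme wells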
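material = recombinant human SENP1 catalytic domain, His6-tagged | quantity = 20 pM enzyme | reagent = 25 nM SUMO1 FRET substrate | compound dosing = 10 µM single point, 0.5% DMSO | timing = 50 min enzyme reaction, room temperature, light-protected | detection = FRET, CFP and YFP emission | control set = no-enzyme low, enzyme-DMSO high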
* marks the source's active call; other numbers are inactive results; · = not tested or not shown.

SMILES | NR3A LBD binder | EBI2 antag | MPTP block | SENP1 inh
CCc1ccc(N2C(=O)CC(N(CC3CCCO3)C(=O)/C=C/C(=O)O)C2=O)cc1 (stereo unspecified) | -0.8 | -5.9 | 0.2 | 0.7
CC(C)(C)OC(=O)CC1(C#N)c2ccccc2C(Br)=CN1C(=O)c1ccccc1 (stereo unspecified) | -0.9 | 12.7 | -0.8 | 1.3
COc1ccc(/C=C2/SC(=S)N(CCCC(=O)Nc3ccc(O)cc3)C2=O)cc1 | 13.5* | 10.5 | 7.6 | -12.7
CC(C)C(=O)Nc1nc(-c2ccc([N+](=O)[O-])cc2)cs1 | -0.6 | -5.2 | 0.2 | 2.4
C=CCc1cccc(/C=N/NC(=O)CCC(=O)Nc2ccc(C)cc2)c1O | 14.1* | -7.3 | 1.9 | 0.1
O=C(N/N=C/c1ccc(O)c(O)c1)c1cccc(S(=O)(=O)N2CCCC2)c1 | 1.8 | -14.9 | 2.4 | 1.9
Nc1ccc2nc(-c3ccc(-c4nc5ccc(N)cc5[nH]4)cc3)[nH]c2c1 | 17.9* | · | · | ·
c1ccc(-c2nnc(-c3ccccc3)c(-c3c[nH]c4ccccc34)n2)cc1 | 14.9* | 34.6 | -1.0 | -6.5
COc1ccc(Cn2cnc3c4cc(F)ccc4n(C)c3c2=O)cc1 | 15.4* | 8.0 | 43.9 | -0.2
COc1ccccc1C1NC(=O)CCC1[N+](=O)[O-] (stereo unspecified) | -0.5 | -1.6 | -0.5 | -0.7
Clc1ccc(OCCn2c(-c3ccco3)nc3ccccc32)cc1 | -9.5 | 15.5 | 5.1 | -18.3
COc1ccc(NC(=O)COC(=O)CCCc2c[nH]c3ccccc23)cc1 | 21.2* | -7.2 | 0.7 | 1.0
N#CC1(CCCN2CCCCC2)c2ccccc2CCc2ccccc21 | 0.9 | 4.9 | -1.0 | -0.4
Cc1cccc(Nc2nc(-c3ccc(O)c(O)c3)cs2)n1 | 38.9* | 4.9 | 3.7 | -1.1
NC(N)=NS(=O)(=O)c1ccc(N/C=C/C(=O)c2ccc(Cl)c(Cl)c2)cc1 | 13.1* | 3.9 | 0.6 | -23.3
COc1ccc(S(=O)(=O)N2CCCCC2)cc1NC(=O)CSc1nnc(C2CC2)n1C | 2.5 | -0.5 | -0.2 | 4.1
COc1ccc(-c2csc(C(O)c3ccc(F)cc3)n2)cc1OC (stereo unspecified) | · | 7.0 | 0.2 | 3.8
CCOC(=O)CNC(=O)C1c2ccccc2C(=O)N(c2ccc(OC)cc2)C1c1ccc(OC)cc1 (stereo unspecified) | -0.9 | -4.0 | -1.6 | 1.2
CCn1cc(CNC(=O)c2cc(COc3ccc(F)cc3Cl)on2)cn1 | 116.1* | 16.6 | -1.1 | -0.8
CCCSc1nnc(NC(=O)c2ccco2)s1 | 0.3 | 6.8 | 0.6 | 0.1
Cc1ccc(NC(=O)/C(=C\c2cccnc2)NC(=O)c2ccccc2)cc1 | 8.9 | -7.3 | 0.4 | 2.9
Cc1[nH]c2ccccc2c1N=Nc1ccc(F)cc1 | 24.6* | 37.1 | 22.2 | 4.1
O=C(O)c1ccccc1N=Nc1c(O)[nH]c2ccc([N+](=O)[O-])cc12 | 26.8* | 10.8 | 2.3 | -6.4
O=C(Nc1nnc(C2CC2)s1)c1cccc(S(=O)(=O)N2CC(c3ccccc3)CC2=O)c1 (stereo unspecified) | 0.6 | -1.9 | -0.1 | 0.8
CCOc1ccc2nc(NC(=O)/C=C/c3ccc4c(c3)OCO4)sc2c1 | 34.6* | -11.2 | 1.3 | -19.7
SMILES | NR3A LBD binder | EBI2 antag | MPTP block | SENP1 inh
COc1ccc(NC(=O)CSc2nnc(-c3cccc(O)c3)o2)cc1 | 13.9* | -14.1 | -1.0 | 3.8
CN(C)c1ccc(/C=N/NC(=O)C2COc3ccccc3O2)o1 (stereo unspecified) | 0.3 | 4.3 | 0.3 | -1.4
CS(=O)CC(O)(c1ccc(F)cc1)C1CC1 (stereo unspecified) | · | -1.3 | -0.3 | 0.7
N#CC(Sc1ccccn1)c1ccc(Cl)cc1Cl (stereo unspecified) | -2.7 | 16.6 | 3.7 | -1.4
O=C(NNS(=O)(=O)c1ccc(Br)cc1)NC1CCCCC1 | 13.0* | -5.6 | -1.4 | -0.1
Cc1ccc(S(=O)(=O)C2(C(=O)Nc3ccc(Br)cc3)CC2)cc1 | -1.5 | 5.6 | 2.0 | 1.3
O=C(N/N=C/c1ccc(F)cc1)c1cc(-c2ccc3c(c2)OCO3)n[nH]1 | 29.2* | -9.7 | 3.2 | 3.7
O=C(COC(=O)CCc1c[nH]c2ccccc12)Nc1ccc([N+](=O)[O-])cc1 | 35.2* | -4.9 | 0.8 | 3.9
Cc1ccc2c(C)c(C)c(=O)n(C)c2c1 | 11.2* | -5.1 | -1.5 | 1.0
O=S(=O)(Nc1ccccc1-c1ccccc1)c1ccccc1 | 14.0* | 8.8 | -0.4 | -0.1
